SMILES strings stand for the structures. In brackets after ≈: the same amount, converted by molar mass. Where only a bound is given, the exact number is not on record here.

Test [1] concerns Staphylococcus aureus. Put plainly: Antibacterial activity against Staphylococcus aureus 1199B overexpressing wild type NorA and GrlA A116E mutant by microdilution technique. Type of test: functional. The method, boiled down: (§1)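 Intrinsic MIC of each test compound, run alone, by broth microdilution per CLSI guidelines, in duplicate.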
(In broth dilution the organism is exposed to a series of concentrations in liquid medium.)

The subject of test [2] is Staphylococcus aureus. Put plainly: Antibacterial activity against wild type Staphylococcus aureus ATCC 25923 by microdilution technique. It is filed as functional. The method, boiled down:
as §1

Test [3] relates to Staphylococcus aureus. Kind of test: Antibacterial activity against Staphylococcus aureus K2378 overexpressing NorA by microdilution technique. Type of test: functional. The method, boiled down:
as §1

Test [4] deals with Staphylococcus aureus. Put plainly: Antibacterial activity against NorA deficient Staphylococcus aureus K1902 by microdilution technique. It is filed as functional. The method, boiled down:
as §1

Test [5] concerns the target T1, Quinolone resistance protein NorA (Staphylococcus aureus) (UniProt P0A0J7).
T1 sequence (whole entry): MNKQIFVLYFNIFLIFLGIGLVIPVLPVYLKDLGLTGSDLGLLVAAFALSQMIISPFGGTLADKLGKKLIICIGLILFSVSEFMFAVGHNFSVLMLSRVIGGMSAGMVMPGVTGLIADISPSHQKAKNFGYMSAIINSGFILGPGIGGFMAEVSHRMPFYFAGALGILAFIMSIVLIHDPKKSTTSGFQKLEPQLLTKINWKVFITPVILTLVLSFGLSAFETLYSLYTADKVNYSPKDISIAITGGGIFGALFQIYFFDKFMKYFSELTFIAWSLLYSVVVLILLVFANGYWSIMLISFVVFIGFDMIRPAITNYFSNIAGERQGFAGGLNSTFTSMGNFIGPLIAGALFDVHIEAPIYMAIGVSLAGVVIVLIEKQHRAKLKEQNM
Put plainly: Inhibition of NorA in Staphylococcus aureus 1199 assessed as reduction in ciprofloxacin MIC at 0.78 ug/ml by microdilution technique. The method, boiled down:
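Checkerboard combination of ciprofloxacin with freshly prepared test compound in S. aureus SA-1199 (norA wild-type). Ciprofloxacin MIC determined in duplicate by CLSI microdilution in the presence of fixed compound concentrations.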

For test [6], the system named is Staphylococcus aureus. Put plainly: Antibacterial activity against Staphylococcus aureus 1199B by microdilution technique. It is filed as functional. The method, boiled down:
(§2)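 MICs run in duplicate by broth microdilution following CLSI guidelines. Ciprofloxacin MICs were also determined with scalar dilutions of freshly prepared test compound solutions in checkerboard combination format. Strain panel: SA-K1902 (norA-), SA-K2378 (norA++), SA-1199 (norA wild-type), SA-1199B (norA++, GrlA A116E) and ATCC 25923 wild-type control.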

Test [7] deals with Staphylococcus aureus. Put plainly: Antibacterial activity against Staphylococcus aureus 1199 expressing wild type NorA by microdilution technique.
The target in test [8] is T1, Quinolone resistance protein NorA (Staphylococcus aureus). Put plainly: Inhibition of NorA in Staphylococcus aureus 1199B assessed as reduction in ethidium bromide efflux at 50 uM by fluorimetry after 5 mins. The method, boiled down: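 S. aureus SA-1199B (NorA overexpressing via promoter up-mutation; GrlA A116E), EtBr-loaded cells. EtBr loss measured fluorometrically over a 5 min time course, in duplicate, as mean total efflux. Percent reduction calculated versus efflux without compound. Test compound at 50 μM; increasing concentrations were also run for dose-response profiles.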

Test [9] relates to Staphylococcus aureus. Put plainly: Potentiation of ciprofloxacin MIC against wild type Staphylococcus aureus ATCC 25923 at 3.13 ug/ml by microdilution technique. Type of test: functional. The method, boiled down: (§3)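 Ciprofloxacin MICs were measured in duplicate by broth microdilution following CLSI guidelines, alone and in checkerboard combination with scalar dilutions of freshly prepared test compound. Potentiation was scored as the reduction in ciprofloxacin MIC. Strains: SA-1199B (NorA overexpressed via promoter up-mutation, plus GrlA A116E) and ATCC 25923 (wild-type control).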

The target of test [10] is T1, Quinolone resistance protein NorA (Staphylococcus aureus). Put plainly: Inhibition of NorA in Staphylococcus aureus 1199B expressing GrlA A116E mutant assessed as reduction in ciprofloxacin MIC at 12.5 ug/ml by microdilution technique. The method, boiled down: (§4)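 Checkerboard combination: fresh scalar dilutions of test compound crossed with ciprofloxacin dilutions. Ciprofloxacin MIC determined by broth microdilution per CLSI guidelines, in duplicate. The result is the fold reduction in ciprofloxacin MIC relative to ciprofloxacin alone, read at the stated test-compound concentration. Reserpine served as reference inhibitor.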

For test [11] the target is unchanged. Kind of test: Inhibition of NorA in Staphylococcus aureus K2378 assessed as reduction in ciprofloxacin MIC at 12.5 ug/ml by microdilution technique. The method, boiled down: as §4
For test [12] the target is unchanged. Kind of test: Inhibition of NorA in Staphylococcus aureus 1199B expressing GrlA A116E mutant assessed as reduction in ciprofloxacin MIC at 25 ug/ml by microdilution technique. The method, boiled down:
as §3

The subject of test [13] is Staphylococcus aureus. Put plainly: Potentiation of ciprofloxacin MIC against NorA deficient Staphylococcus aureus K1902 by microdilution technique. It is filed as functional. The method, boiled down:
as §2

In test [14] the test system is Staphylococcus aureus. Kind of test: Potentiation of ciprofloxacin MIC against wild type Staphylococcus aureus ATCC 25923 by microdilution technique. It is filed as functional. The method, boiled down: as §2
For test [15], the target named is T1, Quinolone resistance protein NorA (Staphylococcus aureus). Kind of test: Inhibition of NorA in Staphylococcus aureus K2378 assessed as reduction in ciprofloxacin MIC at 3.13 ug/ml by microdilution technique. The method, boiled down: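 CLSI broth microdilution checkerboard combining ciprofloxacin with scalar dilutions of freshly prepared test compound, in duplicate, against S. aureus SA-K2378 (NorA-overexpressing; SA-K1902 norA-negative as paired strain). Value is the ciprofloxacin MIC reduction with test compound present at the stated fixed concentration.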

Test [16] has the same target. Kind of test: Inhibition of NorA in Staphylococcus aureus 1199 assessed as reduction in ciprofloxacin MIC by microdilution technique. The method, boiled down: as §4
For test [17] the target is unchanged. Put plainly: Inhibition of NorA in Staphylococcus aureus K2378 assessed as reduction in ciprofloxacin MIC at 1.56 ug/ml by microdilution technique. The method, boiled down: as §4
Test [18] has the same target. Kind of test: Inhibition of NorA in Staphylococcus aureus 1199B expressing GrlA A116E mutant assessed as reduction in ciprofloxacin MIC at 1.56 ug/ml by microdilution technique. The method, boiled down: as §4

As a reminder, the MIC is the least concentration at which growth counts as inhibited. For orientation: inhibition means the drop in the measured response relative to a control, in per cent. In the case of `Cc1ccc(S(=O)(=O)Nc2ccc3[nH]c(-c4cccn4C)nc3c2)cc1`, the MIC against Staphylococcus aureus [1] is above 100 µg/mL; in the test with Staphylococcus aureus [2] it was above 100 µg/mL; against Staphylococcus aureus [3], above 100 µg/mL; in the test with Staphylococcus aureus [4] it was above 100 µg/mL; in the test on Staphylococcus aureus [6], above 273 µM; against Staphylococcus aureus [7] it was above 100 µg/mL. Besides, the fold change (FC) (in test [5]; with Staphylococcus aureus [9]) was 8 each time. Further, the inhibition in [8] came to 88.2%.

As for `C[C@@H](NCc1cccc(OCc2ccccc2)c1)[C@@H](O)c1ccccc1`, the fold change (FC) in test [10] is 4; in test [11], 16; in test [12], 16; in the test with Staphylococcus aureus [13] it was 2; in the test with Staphylococcus aureus [14], 2; in test [15] it was 4. Further, the fold change (FC) in [16] stood at 2. For the same compound, the MIC in the test with Staphylococcus aureus [1] was above 100 µg/mL; with Staphylococcus aureus [2], 100 µg/mL (≈ 288 µM); in the test with Staphylococcus aureus [3], 50 µg/mL (≈ 144 µM); in the test with Staphylococcus aureus [4], 100 µg/mL (≈ 288 µM); against Staphylococcus aureus [6], above 288 µM; against Staphylococcus aureus [7], 100 µg/mL (≈ 288 µM). The inhibition in test [8] was 86.6%.

As for `Cn1cccc1-c1nc2cc(NC(=O)c3ccccc3)ccc2[nH]1`, the inhibition in test [8] was determined as 94.3%. Moreover, the fold change (FC) in test [16] was 4.

As to `OC(CNCc1cccc(OCc2ccccc2)c1)c1ccccc1` (stereo not drawn), the inhibition in test [8] amounted to 88.4%. For the same compound, the fold change (FC) in test [16] turned out to be 4.

On to `CC[C@H](C)N1C(=O)S/C(=C/c2ccc(-c3cc(C(=O)O)ccc3Cl)o2)C1=O`, for which the fold change (FC) worked out at 8 in test [10]; 32 in test [11]; 2 in the test on Staphylococcus aureus [13]; 2 with Staphylococcus aureus [14]; 32 in test [15]; 2 in test [16]. The MIC stood at 50 µg/mL (≈ 123 µM) against Staphylococcus aureus [1]; 50 µg/mL (≈ 123 µM) against Staphylococcus aureus [2]; 50 µg/mL (≈ 123 µM) against Staphylococcus aureus [3]; 50 µg/mL (≈ 123 µM) in the test with Staphylococcus aureus [4]; 123 µM (≈ 49.9 µg/mL) with Staphylococcus aureus [6]; 25 µg/mL (≈ 61.6 µM) with Staphylococcus aureus [7]. The inhibition in test [8] is 81%.

Take `CC[C@H]1CCc2nc(SCc3ccc(C(=O)O)cc3)c(C#N)c(C(F)(F)F)c2C1`: the MIC worked out at 6.25 µg/mL (≈ 14.9 µM) in the test on Staphylococcus aureus [1]; 6.25 µg/mL (≈ 14.9 µM) in the test on Staphylococcus aureus [2]; 6.25 µg/mL (≈ 14.9 µM) against Staphylococcus aureus [3]; 6.25 µg/mL (≈ 14.9 µM) in the test with Staphylococcus aureus [4]; 15 µM (≈ 6.31 µg/mL) in the test on Staphylococcus aureus [6]; 12.5 µg/mL (≈ 29.7 µM) in the test on Staphylococcus aureus [7]. In addition, the fold change (FC) in test [17] stood at 16; in the test with Staphylococcus aureus [13] it was 2; in [18], 2; with Staphylococcus aureus [14] it was 2; in test [16] it was 2. Moreover, the inhibition in test [8] was found to be 71.7%.

As for `CCOc1ccc(C2C(C(=O)Nc3cccnc3)=C(C)Nc3nc(CCCO)nn32)cc1OC` (stereo not drawn), the inhibition in test [8] turned out to be 14.8%.

As for `CCCOc1ccc(-c2cc(=O)c3ccccc3n2CCN(CC)CC)cc1`, the inhibition in [8] stood at 57.3%.

`CN1CCN(CCCN2c3ccccc3Sc3ccc(Cl)cc32)CC1`: the inhibition in test [8] was above 78%.

In the case of `c1ccc(CCN(Cc2ccccc2)Cc2cccc(OCc3ccccc3)c2)cc1`, in [8], the inhibition turned out to be 0%.

As to `Cn1c(-c2ccccc2)cc(=O)c2cc(O)c(O)cc21`, in test [8], the inhibition was 0%.

Turning to `CCCOc1ccc(-c2cc(O)c3ccccc3n2)cc1`, the inhibition in test [8] is 0%.

For the compound `Cn1c(-c2ccc(OCCN3CCCCC3)cc2)cc(=O)c2ccccc21`, the inhibition in test [8] turned out to be 19.8%.

As for `COc1cc2c(=O)cc(-c3ccccc3)n(C)c2cc1OC`, the inhibition in test [8] amounted to 9.4%.

In the case of `CCCOc1ccc(-c2cc(=O)c3cc(OC)c(O)cc3n2C)cc1`, the inhibition in test [8] came to 9.1%.

As for `c1ccc(C2=Nc3ccccc3SC2)cc1`, the inhibition in [8] was 0%.

Turning to `CCOC(=O)c1cn(C2CC2)c2cc(N3CCC4=C(C3)/C(=N/OC)CCS4)c(N)cc2c1=O`, the inhibition in test [8] stood at 74.5%.
